The subject of assay [1] is INA-6. The experiment in a line: Inhibition of heat shock response in human INA-6 cells assessed as reduction in HSF-1 mediated upregulation of the heat shock protein HSP27 at 50 uM preincubated for 4 hrs followed by HSP90 inhibitor and HSR inducer NVP-AUY922 addition measured after 4 hrs by Western blot method. It counts as functional, cell-based. The method, boiled down: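 INA-6 myeloma cells pretreated with test compound for 4 h, then co-treated with the HSP90 inhibitor/HSR inducer NVP-AUY922 for a further 4 h. Cells harvested; HSP72, HSP27, HSF1 or phospho-HSF1 probed by Western blot with β-actin as loading control. DMSO-only cells were the negative control; NVP-AUY922-only cells were the positive control.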

In assay [2] the target is MICOS complex subunit MIC60 (Homo sapiens) (UniProt Q16891). Briefly: Binding affinity to MICOS complex subunit MIC60 in human INA-6 cells after 3 hrs by nanoLC-MS/MS method. Format: cell-based. The method, boiled down:
(§1)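 The biotinylated inhibitor was loaded on streptavidin beads, with empty beads as the control. Eluates were trypsin-digested and run by nanoLC-MS/MS. Inhibitor/control ratios came from label-free quantification, taken as medians of five biological replicates. Enrichment was called at Benjamini-Hochberg-adjusted limma p < 0.02.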

The target of assay [3] is MICOS complex subunit MIC10 (Homo sapiens) (UniProt Q5TGZ0). Briefly: Binding affinity to MICOS complex subunit MIC10 in human INA-6 cells after 3 hrs by nanoLC-MS/MS method. It counts as cell-based. The method in brief:
as §1

Assay [4] addresses CCR4-NOT transcription complex subunit 10 (Homo sapiens) (UniProt Q9H9A5). Briefly: Binding affinity to CCR4-NOT transcription complex subunit 10 in human INA-6 cells after 3 hrs by nanoLC-MS/MS method. It counts as cell-based. The method, boiled down: as §1
For assay [5], the target named is Survival motor neuron protein (Homo sapiens) (UniProt Q16637). Briefly: Binding affinity to survival motor neuron protein in human INA-6 cells after 3 hrs by nanoLC-MS/MS method. Format: cell-based. The method, boiled down:
as §1

Assay [6] concerns the target Serine/threonine-protein phosphatase 6 regulatory ankyrin repeat subunit A (Homo sapiens) (UniProt O15084). Briefly: Binding affinity to serine/threonine-protein phosphatase 6 regulatory ankyrin repeat subunit A in human INA-6 cells after 3 hrs by nanoLC-MS/MS method. It counts as cell-based. The method, boiled down:
as §1

Assay [7] addresses Serine/threonine-protein phosphatase 6 catalytic subunit (Homo sapiens) (UniProt O00743). The experiment in a line: Binding affinity to serine/threonine-protein phosphatase 6 catalytic subunit in human INA-6 cells after 3 hrs by nanoLC-MS/MS method. Format: cell-based. The method in brief: as §1
Assay [8] concerns the target Serine/threonine-protein phosphatase 6 regulatory subunit 3 (Homo sapiens) (UniProt Q5H9R7). The experiment in a line: Binding affinity to serine/threonine-protein phosphatase 6 regulatory subunit 3 in human INA-6 cells after 3 hrs by nanoLC-MS/MS method. Format: cell-based. The method in brief: as §1
The target of assay [9] is Serine/threonine-protein phosphatase 6 regulatory ankyrin repeat subunit C (Homo sapiens) (UniProt Q8NB46). Briefly: Binding affinity to serine/threonine-protein phosphatase 6 regulatory ankyrin repeat subunit C in human INA-6 cells after 3 hrs by nanoLC-MS/MS method. Format: cell-based. The method in brief:
as §1

Assay [10] addresses DNA-dependent protein kinase catalytic subunit (Homo sapiens) (UniProt P78527). Briefly: Binding affinity to PRKDC protein in human INA-6 cells after 3 hrs by nanoLC-MS/MS method. Format: cell-based. The method in brief: as §1
Assay [11] addresses Serine-protein kinase ATM (Homo sapiens) (UniProt Q13315). Briefly: Binding affinity to ATM protein in human INA-6 cells after 3 hrs by nanoLC-MS/MS method. It counts as cell-based. The method, boiled down:
as §1

Assay [12] concerns the target Serine/threonine-protein kinase mTOR (Homo sapiens) (UniProt P42345). Briefly: Binding affinity to mTOR protein in human INA-6 cells after 3 hrs by nanoLC-MS/MS method. Format: cell-based. The method in brief: as §1
Assay [13] concerns the target Serine/threonine-protein phosphatase 6 regulatory subunit 2 (Homo sapiens) (UniProt O75170). The experiment in a line: Binding affinity to PP6R2 protein in human INA-6 cells after 3 hrs by nanoLC-MS/MS method. It counts as cell-based. The method, boiled down: as §1
In assay [14] the target is Protein MON2 homolog (Homo sapiens) (UniProt Q7Z3U7). Briefly: Binding affinity to MON2 protein in human INA-6 cells after 3 hrs by nanoLC-MS/MS method. Format: cell-based. The method in brief:
as §1

The target of assay [15] is Conserved oligomeric Golgi complex subunit 7 (Homo sapiens) (UniProt P83436). The experiment in a line: Binding affinity to COG7 in human INA-6 cells after 3 hrs by nanoLC-MS/MS method. Format: cell-based. The method, boiled down: as §1
Sequence of Conserved oligomeric Golgi complex subunit 7 (Homo sapiens) (P83436 whole entry, one chain of several): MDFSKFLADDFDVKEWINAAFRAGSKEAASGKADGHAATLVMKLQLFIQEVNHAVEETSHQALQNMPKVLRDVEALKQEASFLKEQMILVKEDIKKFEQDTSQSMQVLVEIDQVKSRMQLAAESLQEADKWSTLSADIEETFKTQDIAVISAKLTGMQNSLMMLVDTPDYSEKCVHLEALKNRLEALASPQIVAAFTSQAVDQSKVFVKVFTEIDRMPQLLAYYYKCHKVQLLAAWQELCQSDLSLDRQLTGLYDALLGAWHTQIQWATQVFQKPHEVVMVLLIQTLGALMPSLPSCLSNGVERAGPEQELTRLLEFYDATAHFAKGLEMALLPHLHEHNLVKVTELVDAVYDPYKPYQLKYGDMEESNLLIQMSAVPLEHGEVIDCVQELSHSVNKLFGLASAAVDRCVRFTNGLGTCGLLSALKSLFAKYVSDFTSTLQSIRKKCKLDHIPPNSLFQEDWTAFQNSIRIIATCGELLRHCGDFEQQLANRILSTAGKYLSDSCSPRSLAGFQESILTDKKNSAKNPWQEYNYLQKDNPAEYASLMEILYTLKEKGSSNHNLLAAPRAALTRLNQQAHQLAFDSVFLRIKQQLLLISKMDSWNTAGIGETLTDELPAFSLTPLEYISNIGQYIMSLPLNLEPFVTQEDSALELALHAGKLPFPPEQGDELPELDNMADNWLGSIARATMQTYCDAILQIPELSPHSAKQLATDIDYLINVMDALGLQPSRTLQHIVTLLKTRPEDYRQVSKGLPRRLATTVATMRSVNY
In assay [16] the target is Conserved oligomeric Golgi complex subunit 8 (Homo sapiens) (UniProt Q96MW5). Briefly: Binding affinity to COG8 in human INA-6 cells after 3 hrs by nanoLC-MS/MS method. It counts as cell-based. The method, boiled down:
as §1

The target of assay [17] is DNA-dependent protein kinase catalytic subunit (Homo sapiens) (UniProt P78527). Briefly: Binding affinity to PRKDC protein in human INA-6 cells after 3 hrs by Western blot method. Format: cell-based. The method, boiled down: (§2)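 INA-6 lysate was incubated with compound-coupled streptavidin beads or with beads only as the control. Captured-protein eluates were Western blotted with specific antibodies against DNA-PK, ATM, ATR or mTOR. H2AX staining or Ponceau S served as loading controls.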

Assay [18] deals with Serine-protein kinase ATM (Homo sapiens) (UniProt Q13315). The experiment in a line: Binding affinity to ATM protein in human INA-6 cells after 3 hrs by Western blot method. It counts as cell-based. The method, boiled down: as §2
Sequence of Serine-protein kinase ATM (Homo sapiens) (Q13315 whole entry): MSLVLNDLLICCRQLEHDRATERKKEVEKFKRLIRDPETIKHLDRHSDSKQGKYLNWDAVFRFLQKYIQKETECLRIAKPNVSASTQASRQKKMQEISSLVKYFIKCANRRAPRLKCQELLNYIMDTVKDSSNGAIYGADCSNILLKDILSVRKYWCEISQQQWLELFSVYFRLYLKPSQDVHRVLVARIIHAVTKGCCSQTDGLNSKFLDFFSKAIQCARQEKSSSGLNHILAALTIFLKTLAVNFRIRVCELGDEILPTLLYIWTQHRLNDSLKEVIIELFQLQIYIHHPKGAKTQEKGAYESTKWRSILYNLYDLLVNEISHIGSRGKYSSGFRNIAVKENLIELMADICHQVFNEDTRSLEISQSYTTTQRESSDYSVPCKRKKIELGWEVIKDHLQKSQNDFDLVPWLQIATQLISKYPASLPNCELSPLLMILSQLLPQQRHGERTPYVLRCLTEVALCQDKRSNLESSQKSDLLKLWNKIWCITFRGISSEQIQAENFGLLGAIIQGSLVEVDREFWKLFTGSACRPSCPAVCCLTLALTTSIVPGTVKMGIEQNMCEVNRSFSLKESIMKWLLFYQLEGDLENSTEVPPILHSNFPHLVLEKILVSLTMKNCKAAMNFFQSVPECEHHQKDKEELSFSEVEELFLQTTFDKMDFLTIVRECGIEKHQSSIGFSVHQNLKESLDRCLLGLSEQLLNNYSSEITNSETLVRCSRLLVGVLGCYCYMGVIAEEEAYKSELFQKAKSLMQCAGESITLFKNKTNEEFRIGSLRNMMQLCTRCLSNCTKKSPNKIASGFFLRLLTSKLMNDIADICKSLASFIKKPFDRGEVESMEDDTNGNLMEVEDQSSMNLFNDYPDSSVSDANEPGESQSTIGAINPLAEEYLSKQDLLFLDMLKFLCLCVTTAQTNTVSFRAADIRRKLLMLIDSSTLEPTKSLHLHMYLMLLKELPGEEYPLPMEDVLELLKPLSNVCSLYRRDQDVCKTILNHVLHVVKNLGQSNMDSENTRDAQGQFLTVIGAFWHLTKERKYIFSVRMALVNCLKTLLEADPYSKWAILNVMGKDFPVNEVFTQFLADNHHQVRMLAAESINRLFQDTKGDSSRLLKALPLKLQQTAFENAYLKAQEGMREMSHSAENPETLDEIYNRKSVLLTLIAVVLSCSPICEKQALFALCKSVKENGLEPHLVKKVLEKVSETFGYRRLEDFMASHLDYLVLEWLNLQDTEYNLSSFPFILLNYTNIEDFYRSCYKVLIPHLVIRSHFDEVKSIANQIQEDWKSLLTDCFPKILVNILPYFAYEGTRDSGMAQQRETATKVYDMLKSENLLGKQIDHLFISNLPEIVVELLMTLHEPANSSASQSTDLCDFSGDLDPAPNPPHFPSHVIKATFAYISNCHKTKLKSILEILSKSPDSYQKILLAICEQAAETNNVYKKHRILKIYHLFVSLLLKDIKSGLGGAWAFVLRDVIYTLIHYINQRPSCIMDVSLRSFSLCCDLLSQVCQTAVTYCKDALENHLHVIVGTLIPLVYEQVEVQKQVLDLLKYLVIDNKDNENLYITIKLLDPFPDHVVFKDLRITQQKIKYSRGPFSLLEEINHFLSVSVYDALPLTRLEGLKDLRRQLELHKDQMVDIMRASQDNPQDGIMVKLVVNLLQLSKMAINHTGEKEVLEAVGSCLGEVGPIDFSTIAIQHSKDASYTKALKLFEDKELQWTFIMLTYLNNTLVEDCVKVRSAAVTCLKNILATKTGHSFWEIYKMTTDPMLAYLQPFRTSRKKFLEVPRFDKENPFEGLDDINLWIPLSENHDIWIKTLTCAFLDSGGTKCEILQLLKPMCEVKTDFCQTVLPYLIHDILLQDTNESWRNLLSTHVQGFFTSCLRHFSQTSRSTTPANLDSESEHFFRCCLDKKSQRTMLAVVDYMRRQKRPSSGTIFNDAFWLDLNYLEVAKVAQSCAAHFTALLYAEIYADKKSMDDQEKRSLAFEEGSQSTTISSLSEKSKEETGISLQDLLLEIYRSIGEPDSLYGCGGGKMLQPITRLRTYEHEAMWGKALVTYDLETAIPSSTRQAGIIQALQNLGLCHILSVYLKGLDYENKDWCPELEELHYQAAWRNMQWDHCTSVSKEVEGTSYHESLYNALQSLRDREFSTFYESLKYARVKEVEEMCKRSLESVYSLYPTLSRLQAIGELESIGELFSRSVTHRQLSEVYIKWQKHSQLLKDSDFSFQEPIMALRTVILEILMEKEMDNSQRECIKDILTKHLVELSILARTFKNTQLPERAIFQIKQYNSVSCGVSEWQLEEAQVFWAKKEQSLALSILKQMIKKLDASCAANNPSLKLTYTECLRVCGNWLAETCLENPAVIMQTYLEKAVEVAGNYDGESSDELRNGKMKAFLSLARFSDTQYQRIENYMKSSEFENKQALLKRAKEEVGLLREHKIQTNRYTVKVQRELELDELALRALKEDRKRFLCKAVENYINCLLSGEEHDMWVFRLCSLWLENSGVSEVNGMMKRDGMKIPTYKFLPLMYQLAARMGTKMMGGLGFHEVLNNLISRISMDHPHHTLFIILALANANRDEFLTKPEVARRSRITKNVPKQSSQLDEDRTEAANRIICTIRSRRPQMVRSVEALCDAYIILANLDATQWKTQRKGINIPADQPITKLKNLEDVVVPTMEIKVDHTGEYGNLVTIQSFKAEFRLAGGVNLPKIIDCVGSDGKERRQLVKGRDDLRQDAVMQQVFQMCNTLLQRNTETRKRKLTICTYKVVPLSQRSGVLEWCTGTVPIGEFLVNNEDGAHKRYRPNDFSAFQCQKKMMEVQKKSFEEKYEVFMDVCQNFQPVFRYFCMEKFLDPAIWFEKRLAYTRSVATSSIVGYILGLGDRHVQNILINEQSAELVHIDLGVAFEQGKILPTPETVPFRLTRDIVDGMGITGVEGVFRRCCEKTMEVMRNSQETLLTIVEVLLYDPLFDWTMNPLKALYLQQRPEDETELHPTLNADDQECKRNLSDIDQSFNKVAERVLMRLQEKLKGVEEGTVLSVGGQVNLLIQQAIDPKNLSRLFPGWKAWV
A general note: Immunoblotting shows a protein as a band on a membrane.

The target of assay [19] is Serine/threonine-protein kinase ATR (Homo sapiens) (UniProt Q13535). The experiment in a line: Binding affinity to ATR protein in human INA-6 cells after 3 hrs by Western blot method. It counts as cell-based. The method, boiled down: as §2
For assay [20], the target named is Serine/threonine-protein kinase mTOR (Homo sapiens) (UniProt P42345). The experiment in a line: Binding affinity to mTOR protein in human INA-6 cells after 3 hrs by Western blot method. Format: cell-based. The method, boiled down: as §2

Experimental findings from ChEMBL document CHEMBL4011617, “Ugi Reaction-Derived α-Acyl Aminocarboxamides Bind to Phosphatidylinositol 3-Kinase-Related Kinases, Inhibit HSF1-Dependent Heat Shock Response, and Induce Apoptosis in Multiple Myeloma Cells” (J Med Chem, 2017) are described below.

Active and inactive are the calls of the source. The rule behind the calls is not given here.

Sequence of Serine/threonine-protein phosphatase 6 regulatory subunit 3 (Homo sapiens) (Q5H9R7 whole entry): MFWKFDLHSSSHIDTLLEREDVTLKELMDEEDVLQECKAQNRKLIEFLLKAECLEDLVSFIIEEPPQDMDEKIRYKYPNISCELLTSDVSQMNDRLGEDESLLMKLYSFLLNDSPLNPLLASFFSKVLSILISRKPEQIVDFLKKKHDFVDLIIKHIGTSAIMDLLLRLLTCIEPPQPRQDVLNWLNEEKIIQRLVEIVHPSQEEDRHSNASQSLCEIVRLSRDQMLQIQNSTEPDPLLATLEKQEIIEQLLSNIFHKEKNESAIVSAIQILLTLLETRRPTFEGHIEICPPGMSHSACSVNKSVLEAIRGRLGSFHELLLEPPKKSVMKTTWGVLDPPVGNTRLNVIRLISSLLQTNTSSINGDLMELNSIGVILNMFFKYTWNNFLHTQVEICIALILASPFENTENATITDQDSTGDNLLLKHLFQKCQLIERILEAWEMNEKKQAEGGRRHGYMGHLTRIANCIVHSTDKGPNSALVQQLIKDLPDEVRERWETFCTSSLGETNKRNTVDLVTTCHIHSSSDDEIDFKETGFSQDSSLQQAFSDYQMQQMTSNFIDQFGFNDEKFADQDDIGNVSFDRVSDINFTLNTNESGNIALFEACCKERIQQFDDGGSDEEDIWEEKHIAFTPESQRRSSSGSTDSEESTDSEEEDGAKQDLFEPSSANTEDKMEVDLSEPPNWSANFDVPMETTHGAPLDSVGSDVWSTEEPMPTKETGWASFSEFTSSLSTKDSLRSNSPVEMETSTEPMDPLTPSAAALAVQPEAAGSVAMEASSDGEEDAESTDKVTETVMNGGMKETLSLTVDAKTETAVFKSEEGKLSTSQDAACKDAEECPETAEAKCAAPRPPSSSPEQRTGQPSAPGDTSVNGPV
Sequence of Survival motor neuron protein (Homo sapiens) (Q16637 whole entry): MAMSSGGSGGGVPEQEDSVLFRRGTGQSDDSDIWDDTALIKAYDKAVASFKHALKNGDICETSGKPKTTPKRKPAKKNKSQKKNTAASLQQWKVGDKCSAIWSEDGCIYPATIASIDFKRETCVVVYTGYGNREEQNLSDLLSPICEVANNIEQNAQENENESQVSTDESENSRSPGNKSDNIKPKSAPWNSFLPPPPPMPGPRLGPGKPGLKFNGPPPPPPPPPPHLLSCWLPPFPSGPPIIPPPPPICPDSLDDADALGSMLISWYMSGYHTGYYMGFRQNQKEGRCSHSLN
Sequence of MICOS complex subunit MIC10 (Homo sapiens) (Q5TGZ0 whole entry, one chain of several): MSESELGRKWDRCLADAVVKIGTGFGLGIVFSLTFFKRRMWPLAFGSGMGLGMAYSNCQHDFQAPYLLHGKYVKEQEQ

As for `O=C(CCCC[C@@H]1SC[C@@H]2NC(=O)N[C@@H]21)NCCOCCOCCNCCOc1ccc(C(C(=O)NCc2ccccc2)N(C(=O)CCc2ccc(O)cc2)C2CC2)cc1` (mixture of isomers), the “activity call (active/not active) for inhibition of HSP27 upregulation” value in assay [1] was “inactive”. In addition, the result in [2], in assay [3], in assay [4], in assay [5], in assay [6] and in [7] was Active. Further, the result in [8], in [9], in assay [10], in assay [11], in [12] and in assay [13] was Active. Moreover, the outcome in [14], in assay [15], in assay [16], in [17], in assay [18] and in assay [19] was Active. In addition, the outcome in assay [20] was Active.

Take `O=C(CCCC[C@@H]1SC[C@@H]2NC(=O)N[C@@H]21)NCCOCCOCCNCCOc1ccc(C(C(=O)NCc2ccccc2)N(C(=O)CCc2ccccc2)C2CC2)cc1` (mixture of isomers): the “activity call (active/not active) for inhibition of HSP27 upregulation” value in assay [1] is “inactive”. Also, the outcome in [2], in assay [3], in assay [4], in assay [5], in assay [6] and in assay [7] was Active. Moreover, the result in [8], in assay [9], in [10], in assay [11], in assay [12] and in [13] was Active. Further, the result in assay [14], in assay [15] and in assay [16] was Active.
